Assay results taken from ChEMBL document CHEMBL1147105, “In vitro and in vivo activities of PD 0305970 and PD 0326448, new bacterial gyrase/topoisomerase inhibitors with potent antibacterial activities versus multidrug-resistant gram-positive and fastidious organism groups” (2007).

Columns and labels:
Enterococcus faecium = test: Antibacterial activity against VanB-resistant Enterococcus faecium; assay type: functional
In short: (§1)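 Broth microdilution MIC per CLSI guidelines, incubated at 35°C. Cation-adjusted Mueller-Hinton broth for nonfastidious organisms and staphylococci. Streptococci tested in the same broth with 3% lysed horse blood. Anaerobes tested in supplemented Brucella broth inside an anaerobe chamber (5% CO2, 5% H2, 90% N2), read after 48 h. Strains were mainly recent clinical isolates with confirmed identity.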

Corynebacterium sp. = test: Antibacterial activity against Corynebacterium sp.; assay type: functional
In short: (§2)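 Broth microdilution MIC following CLSI guidelines, in cation-adjusted Mueller-Hinton broth containing 3% lysed horse blood, incubated at 35°C. Clinical isolates with identity confirmed. Reported as MIC range, MIC50 and MIC90.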

Moraxella catarrhalis = test: Antibacterial activity against beta-lactamase positive Moraxella catarrhalis; assay type: functional
Citrobacter koseri = test: Antibacterial activity against Citrobacter diversus; assay type: functional
In short: (§3)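 Broth microdilution MIC following CLSI guidelines, in cation-adjusted Mueller-Hinton broth, incubated at 35°C. Recent clinical isolates and reference strains, with identity confirmed by automated and standard microbiological methods. Results reported as MIC range, MIC50 and MIC90.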

Citrobacter freundii = test: Antibacterial activity against Citrobacter freundii; assay type: functional; in short: as §3
Klebsiella aerogenes = test: Antibacterial activity against Enterobacter aerogenes; assay type: functional; in short: as §3
Enterobacter cloacae = test: Antibacterial activity against Enterobacter cloacae; assay type: functional; in short: as §3
Escherichia coli = test: Antibacterial activity against Escherichia coli; assay type: functional; in short: as §3
Klebsiella oxytoca = test: Antibacterial activity against Klebsiella oxytoca; assay type: functional; in short: as §3
Klebsiella pneumoniae = test: Antibacterial activity against beta-lactamase positive Klebsiella pneumoniae; assay type: functional
In short: (§4)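 MIC by CLSI broth microdilution for nonfastidious organisms, in cation-adjusted Mueller-Hinton broth incubated at 35°C.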

Morganella morganii = test: Antibacterial activity against Morganella morganii; assay type: functional; in short: as §3
Proteus vulgaris = test: Antibacterial activity against Proteus vulgaris; assay type: functional; in short: as §3
Salmonella typhimurium = test: Antibacterial activity against Salmonella enterica serovar Typhimurium; assay type: functional, Salmonella enterica subsp. enterica serovar Typhimurium; in short: as §3
Actinomyces sp. = test: Antibacterial activity against Actinomyces sp.; assay type: functional
[1] = system: Peptostreptococcus anaerobius; test: Antibacterial activity against Peptostreptococcus anaerobius; assay type: functional
In short: (§5)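 Anaerobic broth microdilution MIC following CLSI guidelines, in supplemented Brucella broth. Run in an anaerobe chamber under 5% CO2, 5% H2 and 90% N2 at 35°C, and read after 48 h. Reported as MIC range, MIC50 and MIC90.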

Clostridium perfringens = test: Antibacterial activity against Clostridium perfringens; assay type: functional; in short: as §1
Clostridioides difficile = test: Antibacterial activity against Clostridium difficile; assay type: functional; in short: as §5
[2] = system: Bacteroides thetaiotaomicron; test: Antibacterial activity against Bacteroides thetaiotaomicron; assay type: functional; in short: as §5
Bacteroides fragilis = test: Antibacterial activity against Bacteroides fragilis; assay type: functional; in short: as §5
Staphylococcus aureus [3] = test: Antibacterial activity against oxacillin-susceptible Staphylococcus aureus; assay type: functional; in short: as §4
Staphylococcus aureus [4] = test: Antibacterial activity against oxacillin-resistant Staphylococcus aureus; assay type: functional; in short: as §1
Staphylococcus aureus [5] = test: Antibacterial activity against oxacillin and levofloxacin-resistant Staphylococcus aureus; assay type: functional; in short: as §1
[6] = system: Staphylococcus epidermidis; test: Antibacterial activity against oxacillin-susceptible Staphylococcus epidermidis; assay type: functional; in short: as §4
[7] = system: Staphylococcus epidermidis; test: Antibacterial activity against oxacillin-resistant Staphylococcus epidermidis; assay type: functional; in short: as §1
[8] = system: Staphylococcus saprophyticus; test: Antibacterial activity against Staphylococcus saprophyticus; assay type: functional; in short: as §3
Alloiococcus otitis = test: Antibacterial activity against Alloiococcus otitidis; assay type: functional
In short: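 MIC by broth microdilution following CLSI guidelines, in cation-adjusted Mueller-Hinton broth with 3% lysed horse blood. Incubated at 35°C and read after 48 h. Reported as MIC range, MIC50 and MIC90.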

Streptococcus agalactiae = test: Antibacterial activity against Streptococcus agalactiae; assay type: functional; in short: as §2
Streptococcus equinus = test: Antibacterial activity against Streptococcus bovis; assay type: functional
In short: (§6)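 Broth microdilution MIC following CLSI guidelines, in cation-adjusted Mueller-Hinton broth with 3% lysed horse blood. Plates incubated at 35°C. Clinical isolates and reference strains, with identity confirmed by standard microbiological methods.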

Streptococcus pneumoniae [9] = test: Antibacterial activity against penicillin-susceptible Streptococcus pneumoniae; assay type: functional; in short: as §1
Anaerococcus prevotii = test: Antibacterial activity against Peptostreptococcus prevotii; assay type: functional; in short: as §5
Hoylesella oralis = test: Antibacterial activity against Prevotella oralis; assay type: functional; in short: as §5
Streptococcus salivarius = test: Antibacterial activity against Streptococcus salivarius; assay type: functional; in short: as §6
Staphylococcus aureus [10] = test: Antibacterial efficacy against ciprofloxacin and methicillin-resistant Staphylococcus aureus SA2017 infected orally dosed CD1 mouse model; assay type: functional
In short: (§7)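 Sepsis model in female CD1 mice (6–8 weeks, 18–22 g). Lethal i.p. challenge (0.5 ml) at ≥100 median lethal doses. Streptococci were given in Todd-Hewitt broth; other organisms were given with 20% hog gastric mucin. A single oral gavage dose (0.5 ml, in 0.5% methylcellulose) was given at the time of challenge. The PD50 (mg/kg) was calculated by probit analysis.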

Staphylococcus aureus [11] = test: Antibacterial efficacy against methicillin-susceptible Staphylococcus aureus UC76 infected orally dosed CD1 mouse model; assay type: functional; conditions: UC76, po; in short: as §7
Staphylococcus aureus [12] = test: Antibacterial efficacy against methicillin-resistant Staphylococcus aureus SA1417 infected orally dosed CD1 mouse model; assay type: functional; in short: as §7
Streptococcus pneumoniae [13] = test: Antibacterial efficacy against Streptococcus pneumoniae SVI infected orally dosed CD1 mouse model; assay type: functional; conditions: po, read-out: PD50; in short: as §7
Streptococcus pyogenes = test: Antibacterial efficacy against Streptococcus pyogenes C203 infected orally dosed CD1 mouse model; assay type: functional; conditions: C203, po; in short: as §7
Streptococcus pneumoniae [14] = test: Antibacterial activity against Streptococcus pneumoniae SVI infected once daily orally dosed CD1 mouse; assay type: functional; conditions: po, read-out: PD50
In short: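 Pneumonia model in CD1 mice (n = 8), anaesthetised with ketamine i.p. Intranasal instillation of 50 μl of broth culture (10^8–10^9 CFU/ml, OD600 0.70), confirmed by plate counts. Oral therapy began 24 h post-challenge. Dosing was either once daily for 1 day or twice daily for 3 days. The result was given as the PD50 (mg/kg).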

[15] = system: Parabacteroides distasonis; test: Antimicrobial activity against Bacteroides distasonis; assay type: functional
In short: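 Anaerobic broth microdilution MIC following CLSI guidelines, in supplemented Brucella broth. Incubated at 35°C in a chamber under 5% CO2, 5% H2 and 90% N2. Read after 48 h.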

C[C@H]1COc2c(N3CCN(C)CC3)c(F)cc3c(=O)c(C(=O)O)cn1c23.C[C@H]1COc2c(N3CCN(C)CC3)c(F)cc3c(=O)c(C(=O)O)cn1c23.O [LEVOFLOXACIN]
2 µg/mL: MIC90 (Klebsiella oxytoca) | MIC50 (Streptococcus equinus) | MIC90 (Streptococcus equinus) | MIC90 (Hoylesella oralis)
16 µg/mL: MIC90 (Citrobacter freundii) | MIC90 (Morganella morganii)
0.03 µg/mL: MIC50 (Moraxella catarrhalis) | MIC50 (Citrobacter koseri) | MIC50 (Escherichia coli) | MIC (Proteus vulgaris) | MIC50 (Salmonella typhimurium)
0.5 µg/mL: MIC50 (Corynebacterium sp.) | MIC50 (Klebsiella pneumoniae) | MIC90 (Clostridium perfringens) | MIC50 (Clostridioides difficile) | MIC90 (Clostridioides difficile) | MIC90 [8] | MIC50 (Streptococcus pneumoniae [9]) | MIC (Streptococcus pyogenes)
0.06 µg/mL: MIC90 (Moraxella catarrhalis) | MIC90 (Citrobacter koseri) | MIC50 (Enterobacter cloacae) | MIC50 (Klebsiella oxytoca) | MIC90 (Salmonella typhimurium)
32 µg/mL: MIC90 (Corynebacterium sp.) | MIC90 (Klebsiella aerogenes) | MIC90 (Klebsiella pneumoniae) | MIC90 [2] | MIC90 (Bacteroides fragilis) | MIC50 (Staphylococcus aureus [5]) | MIC90 [15]
69 mg/kg: ED50 (Streptococcus pneumoniae [13]) | ED50 (Streptococcus pneumoniae [14])
4.6 mg/kg: ED50 (Staphylococcus aureus [11]; read-out: PD50)
17.7 mg/kg: ED50 (Streptococcus pyogenes; read-out: PD50)
4 µg/mL: MIC (Enterococcus faecium) | MIC50 (Bacteroides fragilis)
8 µg/mL: MIC50 [2] | MIC50 (Staphylococcus aureus [4]) | MIC90 (Staphylococcus aureus [4]) | MIC50 [7] | MIC (Staphylococcus aureus [10]) | MIC50 [15]
64 µg/mL: MIC90 (Staphylococcus aureus [5]) | MIC90 [7]
0.25 µg/mL: MIC (Actinomyces sp.) | MIC50 (Staphylococcus aureus [3]) | MIC90 (Staphylococcus aureus [3]) | MIC [6] | MIC50 [8] | MIC50 (Alloiococcus otitis) | MIC90 (Alloiococcus otitis) | MIC (Staphylococcus aureus [12])
1 µg/mL: MIC50 (Klebsiella aerogenes) | MIC90 (Enterobacter cloacae) | MIC90 (Escherichia coli) | MIC50 (Streptococcus agalactiae) | MIC90 (Streptococcus agalactiae) | MIC90 (Streptococcus pneumoniae [9]) | MIC50 (Hoylesella oralis) | MIC50 (Streptococcus salivarius) | MIC90 (Streptococcus salivarius)
0.125 µg/mL: MIC50 (Citrobacter freundii) | MIC50 (Morganella morganii) | MIC [1] | MIC (Anaerococcus prevotii) | MIC (Staphylococcus aureus [11])
